Data: PMC3984478 (Cancer cell, 2012)

How the values were obtained:
[1] = tested on: OCI-Ly3 cells; experiment: Growth inhibition, ATP-based luminescent assay; type: cell-based, human; conditions: 48 hr
Procedure, shortened: (§1)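 Cells received a single dose of test compound over a concentration range and proliferation was read at 48 hr by luminescent ATP quantification. Luminescence was converted to cell number using per-line standard curves built from trypan blue counts. Viability was normalised to controls and expressed as 1 − fractional viability, and GI25/GI50 were fitted. Experiments were run three times in triplicate.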

[2] = tested on: OCI-Ly10 cells; experiment: Growth inhibition, ATP-based luminescent assay; type: cell-based, human; conditions: 48 hr
Procedure, shortened: as §1

[3] = tested on: U2932 cells; experiment: Growth inhibition, ATP-based luminescent assay; type: cell-based, human; conditions: 48 hr
Procedure, shortened: as §1

[4] = tested on: TMD8 cells; experiment: Growth inhibition, ATP-based luminescent assay; type: cell-based, human
Procedure, shortened: as §1

[5] = tested on: HLY-1 cells; experiment: Growth inhibition, ATP-based luminescent assay; type: cell-based, human; conditions: 48 hr
Procedure, shortened: as §1

[6] = tested on: HBL-1 cells; experiment: Growth inhibition, ATP-based luminescent assay; type: cell-based, human
Procedure, shortened: as §1

[7] = tested on: nuclear c-REL in HBL-1 cells; experiment: c-REL flow cytometry of whole cells or isolated nuclei; type: cell-based, human; conditions: 200 nM MI-2 or 50 µM Z-VRPR-FMK, 24 hr
Procedure, shortened: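 HBL-1 cells were exposed for 24 hr to 200 nM test compound, to 50 µM Z-VRPR-FMK as positive control, or to vehicle. c-REL was then measured by flow cytometry in whole cells and in isolated nuclei.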

[8] = tested on: GCB-DLBCL cell lines (OCI-Ly7 and OCI-Ly1); experiment: Growth inhibition, ATP-based luminescent assay; type: cell-based, human; conditions: 48 hr
Procedure, shortened: as §1

[9] = tested on: primary human GCB DLBCL cells; experiment: Primary human DLBCL ex vivo viability, trypan blue; type: cell-based; conditions: 0.8 µM, 48 hr
Procedure, shortened: (§2)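 Single-cell suspensions came from lymph-node biopsies of five DLBCL patients, prepared by physical disruption and density-gradient separation. GCB versus non-GCB status was assigned by Hans-criteria IHC. Cells were cultured in RPMI with 20% FBS and antibiotics and exposed to 0.8 µM test compound (1 µM for one patient) or DMSO in quadruplicate for 48 hr. Cell number and viability were counted by trypan blue and normalised to vehicle.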

[10] = tested on: nuclear c-REL and p65 in HBL-1 and TMD8 cells; experiment: Western blots for c-REL and p65 in nuclear extracts; type: cell-based, human; conditions: 24 hr, 200 nM for HBL-1 and 500 nM for TMD8
Procedure, shortened: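 Nuclear extracts were prepared from HBL-1 cells (200 nM test compound) and TMD8 cells (500 nM) after 24 hr treatment and immunoblotted for c-REL and p65.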

[11] = tested on: OCI-Ly1 cells; experiment: Trypan blue cell number and Annexin V+ DAPI− apoptosis time course, 14 days; type: cell-based, human; conditions: treated daily at the doses used for TMD8, 14 days
Procedure, shortened: (§3)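 Cell lines were dosed with test compound every 24 hr. Every 48 hr for 14 days, cells were counted by trypan blue exclusion and apoptosis was measured as Annexin V+ DAPI− by flow cytometry. Cell number is expressed as % of vehicle at each time point.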

[12] = tested on: HBL-1 cells; experiment: Intracellular concentration by LC-MS; type: in vitro ADME, human
Procedure, shortened: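 HBL-1 cells were exposed to 0.02, 0.2 or 2 µM test compound for 2 hr, washed three times, and intracellular compound was quantified by LC-MS. For free-drug kinetics, cells at 0.2 µM were sampled at 30 min and at 2, 6, 12, 24 and 48 hr.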

[13] = molecular target: paracaspase domain of MALT1 (residues 329–728) (Homo sapiens, UniProt Q9UDY8); experiment: HSQC NMR binding
[14] = tested on: C57BL/6 mice; experiment: Toxicity in mice; type: in vivo
[15] = molecular target: caspase-8 (Homo sapiens, UniProt Q14790); experiment: Caspase selectivity; type: biochemical
[16] = tested on: HBL-1, TMD8, and OCI-Ly10; experiment: CFSE dilution proliferation assay; type: cell-based, human; conditions: increasing concentrations, 48, 72, and 96 hr
Procedure, shortened: (§4)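 Cells were exposed to increasing concentrations of test compound, and CFSE dilution was read by flow cytometry at 48, 72 and 96 hr. 2 × 10^4 cells were acquired per sample, and DAPI staining was used to gate viable cells for analysis.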

[17] = tested on: NF-κB reporter in 293T cells expressing MALT1 WT; experiment: NF-κB reporter assay, PMA/ionomycin, BCL10 + MALT1 WT; type: cell-based; conditions: 2 µM pretreatment 30 min, PMA/ionomycin 2 hr
[18] = tested on: NF-κB reporter activity in HBL-1 cells; experiment: NF-κB reporter assay in HBL-1; type: cell-based, human; conditions: 200 nM
Procedure, shortened: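 NF-κB luciferase reporter in HBL-1 cells treated with 200 nM test compound, 50 µM Z-VRPR-FMK or vehicle for 8 and 24 hr. Activity is given as % of vehicle, normalised to an internal control. Statistics used ANOVA with Bonferroni post-test.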

[19] = molecular target: MALT1 active site mutant C464A (Homo sapiens, UniProt Q9UDY8, C464A); experiment: LC-MS covalent modification, mutant; type: binding
[20] = tested on: OCI-Ly1; experiment: CFSE dilution proliferation assay; type: cell-based, human; conditions: increasing concentrations, 48, 72, and 96 hr
Procedure, shortened: as §4

[21] = molecular target: caspase-9 (Homo sapiens, UniProt P55211); experiment: Caspase selectivity; type: biochemical
[22] = tested on: ABC-DLBCL cell lines HBL-1 and TMD8, GCB-DLBCL cell line OCI-Ly1; set-up: species or system human; conditions: 48 hr, cell-based assays
Procedure, shortened: as §1

[23] = tested on: TMD8 xenografts; experiment: TMD8 xenograft in NOD-SCID mice; type: in vivo; conditions: IP 25 mg/kg/day, 14 injections
Procedure, shortened: (§5)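 Eight-week-old male NOD-SCID (NOD.CB17-Prkdcscid/J) mice received 10^7 low-passage cells subcutaneously in 50% Matrigel in the right flank. At an average tumour size of 120 mm3, mice were randomised to test compound 25 mg/kg/day IP or vehicle (5% DMSO) for 14 consecutive days and sacrificed 24 hr after the 14th injection. Caliper volume, (smallest diameter² × largest)/2, was taken three times weekly. Ki-67 IHC was counted per high-power field.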

[24] = tested on: HBL-1 and TMD8 cells; experiment: Trypan blue cell number and Annexin V+ DAPI− apoptosis time course, 14 days; type: cell-based, human; conditions: treated daily at GI25 and GI50, 14 days
Procedure, shortened: as §3

[25] = tested on: Z-VRPR-FMK signature genes in HBL-1 and TMD8 cell lines; experiment: Gene expression profiling, GSEA; type: cell-based, human; conditions: GI50 concentrations (HBL-1 200 nM; TMD8 500 nM), 8 hr
[26] = tested on: HBL-1 cells; experiment: Recovery of cells after a single dose; type: cell-based, human; conditions: 0.2 µM dose level
[27] = tested on: primary human non-GCB DLBCL cells; experiment: Primary human DLBCL ex vivo viability, trypan blue; type: cell-based; conditions: 0.8 µM, 48 hr
Procedure, shortened: as §2

[28] = tested on: HBL-1 xenografts; experiment: HBL-1 xenograft in NOD-SCID mice; type: in vivo; conditions: IP 25 mg/kg/day, 14 injections
Procedure, shortened: as §5

[29] = tested on: NF-κB reporter in 293T cells expressing MALT1 C464A; experiment: NF-κB reporter assay, PMA/ionomycin, BCL10 + MALT1 C464A; type: cell-based; conditions: 2 µM pretreatment 30 min, PMA/ionomycin 2 hr
[30] = tested on: MALT1-mediated cleavage of CYLD in HBL-1 cells; experiment: MALT1 cleavage of CYLD, western blotting and densitometry; type: cell-based, human
[31] = tested on: caspase-3/7 activity; experiment: Cell-based caspase-3/7 activity and apoptosis inhibition; conditions: at concentrations that suppress MALT1
[32] = tested on: MALT1 substrate cleavage in HBL-1 and TMD8 cell lines; experiment: Cleavage of MALT1 substrates A20, BCL10, RELB, western blot with MG-132; type: cell-based, human; conditions: 2 µM, 30 min, then 5 µM MG-132 for 1 or 2 hr
Procedure, shortened: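 HBL-1 and TMD8 cells were pretreated for 30 min with 2 µM test compound or vehicle. Proteasome inhibitor MG-132 (5 µM) was then added for a further 1 or 2 hr so that cleaved substrate forms could accumulate. Western blots were probed for A20, RELB and BCL10, and cleavage products were identified by band position.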

[33] = tested on: HBL-1 cells; experiment: BrdU incorporation-DAPI cell cycle; type: cell-based, human; conditions: 24 and 48 hr
Procedure, shortened: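 HBL-1 cells were treated with test compound for 24 and 48 hr, then pulse-labelled with BrdU and co-stained with DAPI. Cell-cycle phases (S, G1-0, sub-G0) were read by flow cytometry. Data are mean ± SD of two independent experiments.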

[34] = molecular target: LZ-MALT1 (recombinant MALT1 (340–789) fused with a leucine zipper dimerization motif) (Homo sapiens, UniProt Q9UDY8); experiment: LZ-MALT1 fluorescence activity assay; type: biochemical; conditions: preincubation with compound before Ac-LRSR-AMC
Procedure, shortened: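 Recombinant MALT1 (340–789) fused to a leucine zipper dimerization motif was preincubated with test compound (0–25 µM) for 5–90 min. Ac-LRSR-AMC substrate was then added, and AMC release was read by fluorescence at 360 nm excitation and 465 nm emission. Percent inhibition was normalized and plotted against preincubation time.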

[35] = molecular target: caspase-3 (Homo sapiens, UniProt P42574); experiment: Caspase selectivity; type: biochemical
[36] = tested on: OCI-Ly1 xenografts; experiment: OCI-Ly1 xenograft in NOD-SCID mice; type: in vivo; conditions: IP 25 mg/kg/day, 14 injections
Procedure, shortened: as §5

[37] = tested on: ABC-DLBCL cell lines HBL-1 and TMD8; experiment: Caspase-3/7 cleavage assay; type: cell-based, human
Procedure, shortened: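 Caspase-3/7 cleavage assay run within 48 hr of exposure to increasing concentrations of test compound.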

[38] = molecular target: MALT1 paracaspase domain (329–728) (Homo sapiens, UniProt Q9UDY8); experiment: LC-MS covalent modification; type: binding

caspase-3, sequence (P42574 29-175 limits assumed, species assumed): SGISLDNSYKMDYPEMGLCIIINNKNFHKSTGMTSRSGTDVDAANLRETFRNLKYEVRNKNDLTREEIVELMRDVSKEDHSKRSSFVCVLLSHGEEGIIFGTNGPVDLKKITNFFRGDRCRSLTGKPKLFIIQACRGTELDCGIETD
caspase-3, sequence (P42574 176-277 limits assumed, species assumed): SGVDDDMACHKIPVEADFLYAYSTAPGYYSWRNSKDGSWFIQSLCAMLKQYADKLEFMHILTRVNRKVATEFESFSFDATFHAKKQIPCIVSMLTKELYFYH
caspase-8, sequence (Q14790 217-374 limits assumed): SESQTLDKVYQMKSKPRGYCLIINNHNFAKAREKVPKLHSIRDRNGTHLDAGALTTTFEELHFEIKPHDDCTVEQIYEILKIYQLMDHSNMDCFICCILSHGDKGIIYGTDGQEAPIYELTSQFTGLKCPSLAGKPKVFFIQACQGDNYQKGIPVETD
caspase-8, sequence (Q14790 385-479 limits assumed): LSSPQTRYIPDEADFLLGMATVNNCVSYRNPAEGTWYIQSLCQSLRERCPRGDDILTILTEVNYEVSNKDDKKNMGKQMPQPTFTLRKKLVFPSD
caspase-9, sequence (P55211 whole entry, species assumed): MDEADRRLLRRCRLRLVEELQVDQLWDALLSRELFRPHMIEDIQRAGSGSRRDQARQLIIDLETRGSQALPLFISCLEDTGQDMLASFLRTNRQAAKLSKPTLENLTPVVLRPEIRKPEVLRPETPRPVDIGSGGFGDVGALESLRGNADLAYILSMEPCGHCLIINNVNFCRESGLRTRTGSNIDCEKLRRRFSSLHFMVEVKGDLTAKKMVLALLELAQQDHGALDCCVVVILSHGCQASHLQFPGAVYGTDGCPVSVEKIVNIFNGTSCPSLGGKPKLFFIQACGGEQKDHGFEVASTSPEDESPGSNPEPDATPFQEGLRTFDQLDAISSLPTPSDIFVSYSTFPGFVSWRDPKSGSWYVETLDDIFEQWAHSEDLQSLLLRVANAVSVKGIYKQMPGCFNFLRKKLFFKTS

Z-VRPR-FMK [reference compound]
response of proliferation ([1]; 50 µM): inhibition of proliferation
response of proliferation ([2]; 50 µM): inhibition of proliferation
response of proliferation ([3]; 50 µM): relatively little response
response of proliferation ([4]; 50 µM, 48 hr): inhibition of proliferation
response of proliferation ([5]; 50 µM): relatively little response
response of proliferation ([6]; 50 µM, 48 hr): inhibition of proliferation
nuclear c-REL (flow cytometry) [7]: reduced nuclear c-REL to a similar extent
response of proliferation ([8]; 50 µM): did not respond

COCCOc1nc(-c2ccc(Cl)c(Cl)c2)n(-c2ccc(NC(=O)CCl)cc2)n1 [MI-2]
GI50 ([1]; OCI-Ly3, single dose): 0.4 µM
response of primary cases (cell number and viability) [9]: none of the GCBs did
nuclear c-REL (western blot) [10]: clear reduction of nuclear c-REL
nuclear p65 levels (western blot) [10]: did not affect p65 levels
cell number and apoptosis [11]: no effect on OCI-Ly1 cells
intracellular concentration ([12]; HBL-1, 0.2 µM, 2 hr): 5 µM
free intracellular drug ([12]; HBL-1, 0.2 µM, by 12 hr): virtually no detectable free MI-2
increase in intracellular concentration ([12]; HBL-1 exposed to 0.02, 0.2, or 2 µM for 2 hr, washed three times): 18- to 30 fold
binding by HSQC NMR [13]: robust interaction
Complete peripheral blood counts, biochemistry, and liver function tests ([14]; daily IP 25 mg/kg over 14 days): normal
toxicity 1: physical indicators of sickness ([14]; daily IP, increasing doses 0.05 to 25 mg/kg over 10 days, cumulative 51.1 mg/kg): no evidence of lethargy, weight loss
activity against caspase-8 [15]: little activity
proliferation (CFSE dilution) [16]: substantially inhibited proliferation
NF-κB induction by PMA/ionomycin [17]: significantly inhibited NF-κB induction
GI50 ([2]; OCI-Ly10, single dose): 0.4 µM
growth inhibition ([3]; U2932, single dose): resistant
GI50 ([4]; TMD8): 0.5 µM
reduction in NF-κB reporter activity ([18]; 8 hr): 20%
reduction in NF-κB reporter activity ([18]; 24 hr): 50%
covalent binding by LC-MS [19]: markedly reduced covalent binding
proliferation (CFSE dilution) [20]: did not affect OCI-Ly1
activity against caspase-9 [21]: little activity
25% growth-inhibitory concentration (GI25) [22]: high-nanomolar range
growth inhibition ([5]; HLY-1, single dose): resistant
apoptotic cells (TUNEL) relative to vehicle [23]: significant increase in apoptotic cells
proliferation (Ki-67 staining) compared to vehicle [23]: significant decrease in proliferation
tumor growth versus vehicle [23]: profoundly suppressed the growth
cell number and apoptosis [24]: profoundly suppressed
enrichment of Z-VRPR-FMK signature (GSEA) [25]: significantly enriched among genes downregulated after MI-2 treatment
recovery of cells [26]: only started to become evident after 48 hr
response of primary cases (cell number and viability) [27]: two of the non-GCB cases responded
GI50 ([6]; HBL-1): 0.2 µM
apoptotic cells (TUNEL) relative to vehicle [28]: significant increase in apoptotic cells
c-REL nuclear protein in tumor sections [28]: reduced c-REL nuclear protein
proliferation (Ki-67 staining) compared to vehicle [28]: significant decrease in proliferation
tumor growth versus vehicle [28]: profoundly suppressed the growth
NF-κB induction by PMA/ionomycin [29]: did not significantly affect
inhibition of MALT1 cleavage of CYLD ([30]; HBL-1, 5 µM for 8 hr, Z-VRPR-FMK 50 µM positive control): most potent compound
MALT1-mediated cleavage of CYLD ([30]; HBL-1, increasing concentrations, 24 hr): dose-dependent decrease in MALT1-mediated cleavage
inhibition of caspase-3/7 activity or apoptosis in cell-based assays [31]: did not inhibit
cleavage of A20, BCL10, and RELB [32]: diminished the abundance of cleaved forms and/or increased the abundance of full-length proteins
cell cycle (BrdU-DAPI) [33]: dose-dependent decrease in S phase
nuclear c-REL (flow cytometry) [7]: reduced nuclear c-REL to a similar extent
growth inhibition ([8]; two GCB-DLBCL cell lines, single dose): resistant
inhibition reached [34]: ~100%
activity against caspase-3 [35]: little activity
apoptotic cells (TUNEL) relative to vehicle [36]: not in OCI-Ly1 xenografts
proliferation (Ki-67 staining) compared to vehicle [36]: no difference
tumor growth versus vehicle [36]: no effect on the growth
apoptosis (caspase-3/7 cleavage) [37]: dose-dependent apoptosis within 48 hr
covalent binding by LC-MS [38]: can bind covalently to MALT1
